# UPR XBP1 act: activators of adaptive arm of unfolded protein response (XBP1); CHO-XBP1 luciferase reporter, IRE1-XBP1 UPR activation, luminescence; percent of tunicamycin response, DMSO as zero; 330,000 compounds, 0.33% hits; activation, % at 20 µM;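 active = versus positive control, 20 µM dose yields 30% or more activation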
#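 Material – CHO cell line with stable XBP1 luciferase reporter · Buffer or medium – F12 plus 10% FBS · Compound – single point, 20 µM final compound, 1% DMSO · Schedule – 16-18 h cell attachment at 37 °C, then 6 h compound exposure · Signal – Steady-Glo luminescence read · Benchmarks – high control tunicamycin 10 µg/mL final, low control DMSO vehicle only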
# CHOP inh: blocks CHOP induction under ER stress; CHO-K1 CHOP-promoter luciferase, tunicamycin-induced, 15-18 h; inhibition, % at 10 µM; 220,000 compounds, 3.8% hits; AID 2732;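 active = compounds that reduced the stress-induced luciferase reporter signal by more than about 70% of percent inhibition, limit read from the data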
# CHOP UPR activ: apoptotic UPR (CHOP) activation | AID 449763 | activation, % at 10 µM | 330,000 compounds, 0.34% hits | CHO-CHOP luciferase reporter, luminescence; percent of tunicamycin response over DMSO baseline;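 active = at 10 µM dose, activation of 40% or more, normalized to positive control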
#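 Evaluation: % reporter activation, DMSO baseline versus tunicamycin full activation; System: CHO-CHOP luciferase reporter cell line; Input: 500 cells/well; Incubation: 6 h compound treatment, 37 °C; Measured by: Steady-Glo luciferase luminescence; Dosing: one dose, 10 µM in 0.5% DMSO; Buffer or medium: F12 medium, 10% FBS; Benchmarks: positive tunicamycin 10 µg/mL, negative DMSO alone.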
# 697 NFkB inh: lowers PMA/ionomycin-induced NF-kB signal in 697 B cells. inhibition, % at 4 µM. 330,000 compounds, 0.33% hits. 697 B-cell NF-kB luciferase reporter, 16 h; in the data active = inhibition above about 35%
# Jurkat NFkB inh: lowers PMA/ionomycin-induced NF-kB signal in Jurkat cells; PMA/ionomycin-induced NF-kB luciferase reporter, luminescence; inhibition, % at 4 µM; 330,000 compounds, 0.53% hits; AID 435003; in the data active = inhibition above about 50%
# Jurkat NFkB conf: lowers PMA/ionomycin-induced NF-kB signal in Jurkat cells; shares compounds with Jurkat NFkB inh; Jurkat NF-kB luciferase, 16 h; inhibition, % at 4 µM; 2,700 compounds, 27% hits;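 active = inhibition reaching about 45% at 4 µM in either replicate, limit read from the data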
# Numbers stand for hits; i = inactive; nt = no result shown. This excerpt belongs to a sample that is enriched for hits.
SMILES,UPR XBP1 act,CHOP inh,CHOP UPR activ,697 NFkB inh,Jurkat NFkB inh,Jurkat NFkB conf
COc1ccc(CNC(=O)c2c(C)oc3c2C(=O)c2ccccc2C3=O)cc1,i,i,i,i,60,59
CCC(=O)Nc1ccc(OCc2nc3ccccc3s2)cc1,i,i,i,i,i,i
CCOC(=O)C1CCN(S(=O)(=O)c2cccc3nonc23)CC1,i,i,i,i,i,nt
O=C(NCCC1CCCCN1S(=O)(=O)c1ccccc1)C(=O)Nc1ccc(F)cc1 (configuration not stated),i,nt,i,i,i,nt
CCCn1c(SCc2cc(=O)[nH]c3ccccc23)nc2c1c(=O)n(C)c(=O)n2C,i,nt,i,i,i,nt
COc1cc(/C=N\NC(=O)C2CC3C=CC2C3)ccc1O (configuration not stated),i,i,i,i,i,nt
COC(=O)c1sc2nc3c(cc2c1N)CCCC3,i,i,i,i,i,i
CC(C)(C)c1ccc(-c2nc3cc(N)ccc3o2)cc1,i,nt,i,i,i,i
CC(C)c1nc2sc3c(NCc4ccccc4)ncnc3c2c2c1COC(C)(C)C2,i,i,i,i,i,nt
Cc1cc(C)nc(N2CCCC(C(=O)NCCc3ccccc3F)C2)n1 (configuration not stated),i,i,i,i,i,nt
CCOc1ccc(C(=O)OCC(=O)Nc2cc(C)on2)cc1OCC,i,i,i,i,i,nt
CCN1/C(=C/c2ccc3cc(C)ccc3[n+]2CC)Sc2ccc3sccc3c21,i,nt,i,i,92,64
N#CCCN(NC1=NS(=O)(=O)c2ccccc21)C(=O)c1ccccc1Br,i,nt,i,i,i,nt
CN(Cc1ccccc1)S(=O)(=O)c1ccc(Cl)c(C(=O)NCc2ccc3c(c2)OCO3)c1,i,i,i,i,i,nt
Cc1cccc(-c2noc(-c3ccc(Cl)cc3[N+](=O)[O-])n2)c1,i,i,i,i,i,i
O=C(Nc1ccc(N2CCCCCC2)cc1)c1ccc[nH]1,i,nt,i,i,i,i
Cc1cc(OC(=O)c2cc([N+](=O)[O-])ccc2Cl)c([N+](=O)[O-])c(=O)[nH]1,i,nt,i,i,i,nt
Cc1cc(C)n2nc(/C(C#N)=C/c3ccccn3)c(C#N)c2n1,i,i,i,i,i,nt
Nc1cc2c(cc1[N+](=O)[O-])OCCOCCOCCO2,i,i,i,i,i,nt
O=C(CSc1ncn[nH]1)N/N=C/c1ccc(C(F)(F)F)cc1,i,nt,i,i,i,nt
C=C1C(=O)[C@@]23[C@H](O)C[C@@H]4C(C)(C)CC[C@H](O)[C@@]4(C)[C@@H]2CC[C@@H]1[C@H]3O,i,98,i,i,71,i
COc1ccc(/C=N/NC(=O)CC(=O)N/N=C/c2ccc(OC)cc2)cc1,i,i,i,i,i,nt
Cc1ccc2c(c1)sc1nc(=O)n(-c3cccc(Cl)c3)c(=O)n12,i,i,i,i,i,i
COc1ccc(S(=O)(=O)N2CCCC2CNC(=O)C(=O)NCCc2ccccc2)cc1 (configuration not stated),i,nt,i,i,54,i
CN1C2CC(OC(=O)[C@H](CO)c3ccccc3)CC1C1OC12 (some centres not stated),nt,i,nt,nt,nt,nt
SMILES,UPR XBP1 act,CHOP inh,CHOP UPR activ,697 NFkB inh,Jurkat NFkB inh,Jurkat NFkB conf
Cc1cccc2cc(CN(CCN(C)C)C(=S)Nc3ccccc3)c(=O)[nH]c12,i,i,i,i,i,nt
Cc1ccc(N/C(N)=N/c2nc(C)cc(N3CCCCC3)n2)c(C)c1,i,i,i,i,89,i
Cc1ccc(OCc2ccc(Br)cc2)c([N+](=O)[O-])n1,i,i,i,i,i,i
COc1ccc(-c2nc3cc([N+](=O)[O-])ccc3o2)cc1,i,i,i,i,i,i
CCOc1ccc(-c2c(=O)n(OCc3ccc([N+](=O)[O-])cc3)c3ccccc3[n+]2[O-])c(OCC)c1,i,nt,i,i,i,nt
COc1ccc(-c2nc(CSCC(=O)N3CCc4ccccc4C3)c(C)o2)cc1OC,i,i,i,i,i,nt
C(=C\c1nc(-c2ccccc2)no1)/c1ccccc1,i,i,i,i,i,i
COc1ccc(N(Cc2cc3cc(OC)ccc3[nH]c2=O)S(=O)(=O)c2ccc(NC(C)=O)cc2)cc1,i,nt,i,i,69,i
COC(=O)/C=C1/N/C(=N\c2nc(C)cc(C)n2)N(c2ccc(Cl)cc2)C1=O,i,i,i,i,i,nt
CCOC(=O)C1CCCN(C/C=C/c2ccccc2)C1 (configuration not stated),i,nt,i,i,i,nt
Cc1ccc(-n2[nH]c(=O)c(-c3ccccn3)c2C)cc1,i,i,i,i,58,i
CCC(C)(C)NC(=S)Nc1ccc(-c2nc3ccc(C)cc3s2)cc1,i,i,i,i,i,i
O=C(N/N=C/c1ccc2c(c1)OCO2)c1sc2cc(Cl)ccc2c1Cl,i,i,i,i,i,nt
CCOC(=O)c1cc(C(=O)NN)c(C)nc1C,i,i,i,i,i,nt
CCc1ccccc1N(C)S(=O)(=O)c1ccc(-c2cc(C)no2)s1,i,nt,i,i,55,i
Cc1c(C)c(C)c(C(=O)C2CCN(c3ccc([N+](=O)[O-])cn3)CC2)c(C)c1C,i,i,i,i,73,i
Cc1ccnc(NC(=O)c2sc3cc(Cl)ccc3c2Cl)c1,i,i,i,i,i,i
CN(Cc1ccccc1)C(=O)CSc1n[nH]c(N)n1,i,nt,i,i,i,nt
CCN(CC)CCCNc1ccc(-c2nnc(-c3ccc(OCC(C)C)cc3)o2)cn1,i,nt,i,i,60,i
Cn1nnc(NC(=S)NC(=O)c2cc(Cl)ccc2Cl)n1,i,nt,i,i,i,nt
CCCC(=NCCc1c(C)[nH]c2ccccc12)C1=C(O)CC(c2ccccc2)CC1=O (configuration not stated),i,i,i,i,54,i
Cc1ccc(C(=O)c2sc3nsc(C)c3c2N)cc1,i,i,i,i,i,i
CCOc1cc(N2CCOCC2)c(OCC)cc1NC(=O)c1cc(S(=O)(=O)N2CCOCC2)ccc1F,i,nt,i,i,62,i
COc1cccc(NC(=O)c2cnn(-c3ccccc3)c2C)c1,i,nt,i,i,i,i
O=C1c2cccc3c([N+](=O)[O-])ccc(c23)C(=O)N1O,i,nt,i,i,i,nt
SMILES,UPR XBP1 act,CHOP inh,CHOP UPR activ,697 NFkB inh,Jurkat NFkB inh,Jurkat NFkB conf
COc1ccc2c(c1)c(=O)oc1cc3oc(C)c(C)c3cc12,nt,i,nt,nt,nt,nt
COc1ccc(-c2sc(Nc3ccc(F)c(F)c3F)nc2CCC(=O)NN)cc1,i,nt,i,i,i,nt
N/C(Cc1ccc(Cl)cc1)=N\OC(=O)Cc1ccc([N+](=O)[O-])cc1,i,i,i,i,i,nt
CCOC(=O)C1(CCCc2ccccc2)CCN(C(=O)CCOC)CC1,i,i,i,i,i,nt
COC(=O)CSc1nc2cc(OC)ccc2cc1C#N,i,i,i,i,i,i
O=C(CSc1nnc(NC(=O)c2c(F)cccc2Cl)s1)Nc1ccccc1F,i,nt,i,i,i,nt
O=C(COC(=O)c1ccc(F)c(S(=O)(=O)N2CCOCC2)c1)NCCc1ccc(F)cc1,i,nt,i,i,i,nt
Cc1cc(Cl)cc(C)c1OCC(=O)N1CCN(c2ncccn2)CC1,i,nt,i,i,i,nt
Cc1cc(C(=O)CN2C(=O)c3ccccc3S2(=O)=O)c(C)n1C(C)C,i,nt,i,i,55,i
CC(C)c1ccc2nc(NC(=O)C3CC3)sc2c1,i,nt,i,i,i,i
CCOC(=O)c1sc2nc3c(cc2c1N)COC(C)(CC)C3 (configuration not stated),i,i,i,i,i,i
Cc1cc(C)c(NC(=O)c2cc(C(=O)O)ccc2C(=O)O)c([N+](=O)[O-])c1,i,i,i,i,i,nt

# Compound activity from PubChem.
